Rows were chosen to be rich in hits. Some 1.9% of all compounds tested hit in one or more screens of this group.
Runt-SMMHC FRET: inhibitors of RUNX1 Runt–CBFb-SMMHC binding, primary screen, biochemical, FRET, Cerulean-Runt, Venus-CBFb-SMMHC, uHTS; Runt-related transcription factor 1 (Homo sapiens) + Core-binding factor subunit beta …; Cerulean-Runt/Venus-CBFb-SMMHC FRET ratio 530/480, 1 h; inhibition, % at 20 µM; 220,000 compounds, 0.74% hits; AID 1434, 2008;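 active means mean inhibition across duplicate retests at 20 µM reaching about 50%, limit read from the data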;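 further: inhibitors lower the FRET ratio by blocking Runt binding to CBFb-SMMHC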
Target sequence (Q01196 whole entry, looked up): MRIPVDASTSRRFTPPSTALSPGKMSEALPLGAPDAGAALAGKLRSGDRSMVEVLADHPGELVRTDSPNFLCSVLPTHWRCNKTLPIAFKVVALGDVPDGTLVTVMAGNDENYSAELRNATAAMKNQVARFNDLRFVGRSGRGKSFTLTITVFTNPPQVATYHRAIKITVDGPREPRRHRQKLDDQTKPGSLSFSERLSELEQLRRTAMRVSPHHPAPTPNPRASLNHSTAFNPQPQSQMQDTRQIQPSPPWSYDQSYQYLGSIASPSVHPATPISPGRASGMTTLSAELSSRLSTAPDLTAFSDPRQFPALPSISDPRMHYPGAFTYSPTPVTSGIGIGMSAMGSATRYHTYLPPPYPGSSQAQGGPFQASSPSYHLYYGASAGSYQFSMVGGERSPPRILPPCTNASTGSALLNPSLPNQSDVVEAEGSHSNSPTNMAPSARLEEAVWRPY
Target sequence (Q13951 whole entry, looked up): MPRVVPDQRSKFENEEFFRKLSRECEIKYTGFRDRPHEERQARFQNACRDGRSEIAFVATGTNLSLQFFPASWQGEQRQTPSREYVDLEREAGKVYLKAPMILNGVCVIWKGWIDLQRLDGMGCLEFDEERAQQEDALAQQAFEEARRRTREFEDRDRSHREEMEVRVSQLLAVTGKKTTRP
Runt-CBFb FRET: inhibitors of RUNX1 Runt–CBFb binding, primary screen, biochemical, FRET, Cerulean-Runt, Venus-CBFb, uHTS. Runt-related transcription factor 1 (Homo sapiens) + Core-binding factor subunit beta …. Cerulean-Runt/Venus-CBFb FRET ratio 530/480, 1 h. inhibition, % at 20 µM. 220,000 compounds, 0.46% hits. AID 1496, 2009;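 active means inhibition over about 50% at 20 µM in the single-dose screen, limit read from the data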
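Doses: 20 µM compound in 1% DMSO | Material: Cerulean-labeled Runt domain protein | Amount: Each fluorescent fusion protein 100 nM | Schedule: Two 1 h room-temperature incubations shielded from light | Measured by: FRET fluorescence | Evaluation: Loss of energy transfer signal | Controls: Unlabeled CBFb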
TbHK1 inh: Trypanosoma brucei hexokinase 1 inhibitors, primary screen, biochemical, G6PDH-coupled NADH absorbance, MLSCN library; hexokinase 1 [Trypanosoma brucei]; recombinant TbHK1, G6PDH-coupled NADH A340; inhibition, % at 10 µM; 220,000 compounds, 0.11% hits; AID 1430, 2008;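 active means inhibition of 50% or more in the single-dose primary screen; inactive means inhibition below 50%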
RanGTP-Impb inh: inhibitors of RanGTP-importin-beta interaction, primary screen, biochemical, FRET, CFP-Ran, YFP-importin-beta, homogeneous; Ran GTPase (GTP-bound) - importin-beta complex; cell-free CFP-Ran/YFP-importin-beta FRET ratio; inhibition, % (test concentration not listed); 300,000 compounds, 1.1% hits;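 active means more than half of the replicate wells show a fall in the fluorescence ratio signal beyond about 16%, limit read from the data, passing the limit was not always enough; inconclusive means exactly half of the replicate wells pass the set limit; inactive means fewer than half of replicates pass the limit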
Hck-Nef inh: inhibitors of Nef-activated human Hck kinase, primary screen, biochemical, Z-Lyte FRET, 384-well, Hck-YEEI | inhibition, % at 20 µM | AID 463187, 2010 | Recombinant Hck-YEEI plus Nef, Z-Lyte FRET kinase assay | 220,000 compounds, 0.68% hits;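 active means Hck-Nef kinase inhibition above about 50%, limit read from the data; inactive means inhibition below that limit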
YIC FRET counter: YIC intramolecular FRET probe signal interference, dose response, counter-screen for RanGTP-importin-beta inhibitor project, biochemical, fluorescence FRET; IC50, µM; shares compounds with RanGTP-Impb inh; Purified YIC probe, intramolecular FRET ratio YFP/CFP; AID 435026, 2010; 1,000 compounds, 40% hits;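 active means fitted half-maximal inhibitory concentration no more than tenfold above the top dose tested; inconclusive means flat fit with 30 to 70% activity, or poor fit; inactive means half-maximal concentration beyond tenfold above the top dose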
A number is an active result; i = inactive; ? = inconclusive; nt = no result given.

SMILES | Runt-SMMHC FRET | Runt-CBFb FRET | TbHK1 inh | RanGTP-Impb inh | Hck-Nef inh | YIC FRET counter
Cc1cc2oc(=O)cc(CSc3nc(N)cc(N)n3)c2cc1C(C)C | i | i | i | ? | i | nt
Cn1c(SCc2ccccc2F)nnc1-c1ccccn1 | i | i | i | 20 | i | i
Cc1ccc(S(=O)(=O)c2c(N)n(-c3ccccc3)c3nc4ccccc4nc23)cc1 | i | i | i | ? | i | nt
Nc1c(C(=O)NCc2ccccc2)c2nc3ccccc3nc2n1-c1ccc2c(c1)OCO2 | i | i | i | 35 | i | 11
COc1cc2sc3ccc(C#CC4(O)CCCCC4)cc3c(=O)c2cc1OC | nt | nt | nt | 32 | nt | 26
CCC(=O)N(C)/C=C1\Sc2ccccc2C1=O | 154 | nt | i | 20 | i | i
CN(C)c1nc(SCC(=O)Nc2ccccc2)nc(N2CCOCC2)n1 | i | i | i | i | i | nt
Cc1cnc(NC(=O)/C=C/c2ccc(Br)o2)s1 | i | i | i | i | i | nt
COc1ccc(C2C(C(=O)O)c3ccccc3C(=O)N2Cc2ccco2)cc1 (centres undefined) | i | i | i | i | i | nt
CCCn1c2ccccc2c2cnn(CC(=O)NCCCN3C(C)CCCC3C)c(=O)c21 (centres undefined) | nt | nt | nt | i | nt | nt
COCC(C)n1c(C)cc(C(=O)COC(=O)CN=C2NS(=O)(=O)c3ccccc32)c1C (centres undefined) | i | i | i | i | i | nt
COc1ccc(-c2noc(CN3CCCC(OCc4ccccn4)C3)n2)cc1 (centres undefined) | i | i | i | i | i | nt
Clc1ccc(-c2nnc(SCc3nc4ccccc4[nH]3)o2)c(Cl)c1 | i | i | i | 32 | i | i
CC(C)c1cc(N2CCN(C(=O)c3ccco3)CC2)n2c(nc3ccccc32)c1C#N | nt | i | i | ? | i | 16
COCCc1nc2ccc(C(=O)N(C)Cc3cccc(-n4nc(C)cc4C)c3)cc2o1 | nt | nt | nt | i | nt | nt
CC(C)c1ccc(NC2CCCN(C(=O)c3n[nH]c4c3CCC4)C2)cc1 (centres undefined) | nt | nt | nt | i | nt | nt
COc1cc(NC(=O)C2CC2)c(OC)cc1NC(=O)c1ccco1 | nt | nt | nt | 19 | nt | i
NC(=O)CN(Cc1ccccc1)S(=O)(=O)c1ccc2c(c1)OCCO2 | nt | nt | nt | 19 | nt | i
Cc1ccc2nc(/C(C#N)=C/c3ccccc3C(=O)O)[nH]c2c1 | nt | nt | nt | i | nt | nt
Cc1cnc(C(=O)OCC(=O)c2ccc[nH]2)cn1 | nt | nt | nt | i | nt | nt
Cc1nn(-c2ccccc2)c2sc(C(=O)NC3CCCCC3)cc12 | i | i | i | 28 | i | i
Cc1ccc(S(=O)(=O)NC(C(=O)Oc2ccc3ccc(=O)oc3c2)c2ccccc2)cc1 (centres undefined) | 160 | 85 | i | 20 | 58 | 28
Cc1ccc(S(=O)(=O)NCCc2cn3nc(C)c(C)nc3n2)cc1C | nt | nt | nt | 20 | nt | 26
NNC(=O)/C(=C\c1ccc(Br)cc1)NC(=O)c1cccs1 | i | i | i | i | i | nt
Cc1c(C=O)cnn1CCC(=O)O | nt | nt | i | 23 | i | i
SMILES | Runt-SMMHC FRET | Runt-CBFb FRET | TbHK1 inh | RanGTP-Impb inh | Hck-Nef inh | YIC FRET counter
COCCNC(=O)/C(C#N)=C/c1cn(CC(=O)NCc2ccco2)c2ccccc12 | i | i | i | 27 | i | 44
c1ccc(Nc2nc3ccccc3n3nnnc23)cc1 | i | i | i | 36 | i | 24
CCC1(C(=O)OC)NC(c2cccc(F)c2)C2C(=O)N(C)C(=O)C21 (centres undefined) | nt | nt | i | 20 | i | i
CC(C)(C)Nc1nc(SCC(=O)Nc2ccccc2)nc(N2CCOCC2)n1 | i | i | i | 21 | i | i
CCCCCc1ccc(CC(=O)N2CCOCC2)cc1 | nt | nt | nt | i | nt | nt
NNC(=O)c1cc2nc(-c3cccs3)cc(C(F)(F)F)n2n1 | i | i | i | 27 | i | i
Cc1nn(C)c(Oc2ccc(Cl)cc2)c1C(=O)O | i | i | i | 23 | i | i
CC1(C)CC(=O)C=C(Nc2ccc(O)c(C(=O)O)c2)C1 | nt | nt | nt | i | nt | nt
CCn1nc(C)c(CN2CCC(n3nccc3NC(=O)Cc3ccccc3)CC2)c1C | nt | nt | nt | i | nt | nt
COc1ccc(CSCC(=O)Nc2ccccc2)cc1[N+](=O)[O-] | nt | nt | nt | i | nt | nt
CCOC(=O)c1nn(-c2cccc(Cl)c2)c(C)c1C(C)=O | i | i | i | i | i | nt
CN1CCCN(Cc2cccc3ccccc23)CC1 | nt | nt | nt | 22 | nt | i
O=C(CN(Cc1ccccc1)S(=O)(=O)c1ccc2c(c1)OCCO2)Nc1ccc2c(c1)OCCO2 | i | i | i | i | i | nt
COc1ccc(S(=O)(=O)N2CCC(C(=O)N[C@H](C(=O)N3CCCCCC3)C(C)C)CC2)cc1 | nt | nt | nt | i | nt | nt
O=C(O)C1Cc2c([nH]c3ccccc23)C(c2ccc3c(c2)OCO3)N1 (centres undefined) | i | i | i | i | i | nt
Cc1cc(C)n2nc(C(=O)OCC(=O)N3C(C)CCCC3C)nc2n1 (centres undefined) | nt | nt | nt | i | nt | nt
CCCc1cc(=O)[nH]c(Nc2ccc3c(c2)OCCO3)n1 | i | i | i | i | i | nt
CCN1CCc2c(sc(NC(=O)C3CCCCC3)c2C(=O)OC)C1 | nt | nt | nt | 42 | nt | i
Cc1cccn2c(=O)c3cc(C(=O)NC4CCCC4)sc3nc12 | nt | nt | nt | i | nt | nt
CC(=Nc1ccccc1)C1=C(O)COC1=O | i | i | i | i | i | nt
N=C(N)SCc1nc2ccccc2c(=O)n1-c1ccccc1Cl | i | i | i | 26 | i | i
COc1ccccc1OCCn1cc(/C=C(\C#N)C(=O)NCc2ccco2)c2ccccc21 | i | i | i | i | i | nt
Cc1cc(C)cc(NC(=O)CCc2c(C)nn(-c3ccc(N4CCOCC4)nn3)c2C)c1 | nt | nt | nt | i | nt | nt
CC(C)(C)OC(=O)NC(CNCc1ccccc1)Cc1ccccc1 (centres undefined) | nt | nt | nt | i | nt | nt
O=C(Nc1ccc(OC(F)F)cc1)c1cc(S(=O)(=O)N2CCOCC2)ccc1F | nt | nt | nt | i | nt | nt
Cc1ccc(C2=CC(c3ccccc3)n3ncnc3N2)c(C)c1 (centres undefined) | nt | nt | nt | 19 | nt | i
Cc1ccc2nnnc(-c3ccccc3)c2c1 | i | i | i | i | i | nt
CCCNC(=O)c1nn2cc(Br)cnc2c1Br | i | i | i | i | i | nt

Assay outcomes deposited in PubChem by several laboratories.
